Experimental data published in ChEMBL document CHEMBL3992510, “Urea Derivatives of 2-Aryl-benzothiazol-5-amines: A New Class of Potential Drugs for Human African Trypanosomiasis” (J Med Chem, 2017).
pEC50: −log10 of the molar value.

Tests used:
[1] = Drug level in Swiss-Webster mouse plasma infected with Trypanosoma brucei brucei TREU667 at 50 mg/kg, po bid administered via gavage for 10 days starting from 21 days post infection measured at 6 hrs post last dose; type: ADME, organism-based
[2] = Drug level in Swiss-Webster mouse plasma infected with Trypanosoma brucei rhodesiense STIB900 at 50 mg/kg, po bid administered via gavage for 4 days starting from 2 days post infection measured at 6 hrs post last dose; type: ADME, organism-based
Outline: (§1)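 Female Swiss-Webster mice (ND4 outbred, 6−8 weeks), groups of five, infected day 0 with 1 × 10^4 T. b. rhodesiense STIB900; 50 mg/kg oral gavage every 12 h days 2−5 (eight doses) in 200 μL DMSO 5%, Tween 80 7%, EtOH 3% in 0.9% saline. Tail blood from 3 mice before dose 7, then 1 and 6 h post-dose, spotted on cards, LC-MS/MS.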

[3] = Drug level in mouse brain at 50 mg/kg, po administered as single dose via gavage measured at 24 hrs post dose by liquid chromatography/tandem mass spectrometric analysis; type: ADME, organism-based; conditions: read-out: Drug uptake
Outline: (§2)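 Single 50 mg/kg oral dose in DMSO (5%), Tween 80 (7%), EtOH (3%) in 0.9% saline; groups of three mice killed at 1, 4, 8 and 24 h. Plasma separated by brief centrifugation; brain homogenised in acetonitrile; both assayed by LC-MS/MS, brain values corrected for 3% v/w blood content. Mean ± SEM of 3 mice; plasma LLQ 0.010 μM.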

[4] = AUC (0 to infinity) in mouse at 50 mg/kg, po administered as single dose via gavage as 7% Tween 80/3% EtOH/5% DMSO formulation by liquid chromatography/tandem mass spectrometric analysis; type: ADME, organism-based; parameters: dose 50 mg/kg, route oral, time infinity; conditions: in vivo
Outline: (§3)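 Single oral gavage dose of 50 mg/kg to groups of three mice, vehicle as in the line. Tail blood of 40 μL is taken into heparinized capillaries at time points out to as much as 32 h. It is spotted on dried-blood cards and quantified by LC-MS/MS. Values are means ± SEM of three mice.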

[5] = Drug level in mouse plasma at 50 mg/kg, po administered as single dose via gavage measured at 1 hr post dose by liquid chromatography/tandem mass spectrometric analysis; type: ADME, organism-based; outline: as §2
[6] = Drug level in Swiss-Webster mouse plasma infected with Trypanosoma brucei rhodesiense STIB900 at 50 mg/kg, po bid administered via gavage for 4 days starting from 2 days post infection measured at 1 hr post last dose; type: ADME, organism-based; outline: as §1
[7] = AUC (0 to infinity) in mouse at 50 mg/kg, po administered as single dose via gavage as 0.5% methylcellulose cP400/0.5% Tween 80 formulation by liquid chromatography/tandem mass spectrometric analysis; type: ADME, organism-based; parameters: dose 50 mg/kg, route oral, time infinity; conditions: in vivo; outline: as §3
[8] = AUC (0 to infinity) in mouse plasma at 50 mg/kg, po administered as single dose via gavage by liquid chromatography/tandem mass spectrometric analysis; type: ADME, organism-based; parameters: dose 50 mg/kg, time infinity, route oral
Outline: (§4)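 Time course after a single 50 mg/kg oral dose in 5% DMSO/7% Tween 80/3% EtOH in 0.9% saline. Mice are sacrificed in groups of three at 1, 4, 8 and 24 h. Plasma is separated by centrifugation and brain homogenized in acetonitrile, both measured by LC-MS/MS. Brain values are corrected for 3% v/w blood. Lower limit of quantitation 0.010 μM. Values are means ± SEM.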

[9] = Drug level in mouse plasma at 50 mg/kg, po administered as single dose via gavage measured at 8 hrs post dose by liquid chromatography/tandem mass spectrometric analysis; type: ADME, organism-based; outline: as §2
[10] = AUC (0 to infinity) in mouse brain at 50 mg/kg, po administered as single dose via gavage by liquid chromatography/tandem mass spectrometric analysis; type: ADME, organism-based; parameters: dose 50 mg/kg, time infinity, route oral; outline: as §4
[11] = Stability in human liver microsomes assessed as compound remaining at 1.5 uM in presence of NADPH measured after 60 mins by liquid chromatography/tandem mass spectrometric analysis; type: ADME, microsome; conditions: read-out: Stability
Outline: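 Pooled liver microsomes (0.5 mg/mL) are preincubated 5 min at 37 °C in 0.16 M KH2PO4 with 1 mM NADPH, then test compound is added at 1.5 μM. Aliquots are quenched with 4 volumes of acetonitrile at 0, 5, 10, 15, 30 and 60 min and analyzed by LC-MS/MS. Percent remaining at 5 or 60 min is given when t1/2 is outside the 5–60 min range. Controls: testosterone, dextromethorphan.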

[12] = Cytotoxicity against human CRL8155 cells assessed as growth inhibition after 48 hrs by Alamar blue assay; type: cell-based; conditions: Homo sapiens, CRL8155, 48 h
Outline: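 CRL-8155 lymphoblasts or HepG2 hepatocellular carcinoma cells are exposed 48 h to serial compound dilutions in quadruplicate. Growth is read with Alamar Blue, and 50% and 90% inhibitory concentrations come from nonlinear regression. Quinacrine is the control.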

[13] = tested on: Trypanosoma brucei brucei; test: Antitrypanosomal activity against Trypanosoma brucei brucei BF427 assessed as growth inhibition measured after 48 hrs by Alamar blue assay; type: functional; conditions: BF427, 48 h
Outline: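 Bloodstream-form parasites in HMI-9 medium are exposed to serial compound dilutions in triplicate. Viability is read with Alamar Blue at 48 h. EC50 and EC90 come from nonlinear regression. Pentamidine isethionate is the control.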

O=C(Nc1ccc2sc(-c3ccc(F)c(F)c3)nc2c1)N1CC[C@H](F)C1
concentration at 6 h [1]: 26.7 µM
concentration at 6 h [2]: 15 µM
concentration at 24 h [3]: 0.28 µM
AUC(0-inf) [4]: 220 to 221 µM·h
concentration at 1 h [5]: 27.1 µM
concentration at 1 h [6]: 18.6 µM
AUC(0-inf) [7]: 106 µM·h
AUC(0-inf) [8]: 180 µM·h
concentration at 8 h [9]: 8.97 µM
AUC(0-inf) [10]: 719 µM·h
remaining at 1 h, 1.5 µM [11]: 53%
pEC50 [12]: < 4.30
pEC50 [13]: 7.46
EC90 [13]: 54.8 nM
